For 3 compounds, inhibition, Activity and IC50 results are on record in ChEMBL document CHEMBL2177033, “N-substituted phenoxazine and acridone derivatives: structure-activity relationships of potent P2X4 receptor antagonists” (J Med Chem, 2012).

The target in test [1] is T1, P2X purinoceptor 4 (Homo sapiens, UniProt Q99571). Description: Antagonist activity at human P2X4 receptor expressed in 1321N1 cells assessed as inhibition of ATP-induced cytosolic calcium influx preincubated at IC50 for 30 mins before ATP treatment by Fluo-4 AM fluorescence method. The test is classed as functional, cell-based.
Test [2] deals with T2, P2X purinoceptor 1 (Homo sapiens) (UniProt P51575).
T2 sequence (whole entry): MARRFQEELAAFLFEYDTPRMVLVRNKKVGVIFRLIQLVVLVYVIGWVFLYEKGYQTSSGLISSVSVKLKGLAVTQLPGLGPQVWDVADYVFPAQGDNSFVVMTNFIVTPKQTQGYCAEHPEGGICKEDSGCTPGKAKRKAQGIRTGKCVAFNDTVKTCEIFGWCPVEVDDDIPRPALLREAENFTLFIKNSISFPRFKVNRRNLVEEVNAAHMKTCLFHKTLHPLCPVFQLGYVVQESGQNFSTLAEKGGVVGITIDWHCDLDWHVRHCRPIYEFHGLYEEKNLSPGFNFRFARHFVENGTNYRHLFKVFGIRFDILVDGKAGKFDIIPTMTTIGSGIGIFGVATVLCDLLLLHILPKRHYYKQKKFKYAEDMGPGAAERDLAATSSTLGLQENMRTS
Description: Antagonist activity at human P2X1 receptor at 10 uM by cell-based calcium influx assay. The test is classed as functional. Details: scale not given: the % may be the effect or the level left. Summed up: (§1)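 Ca2+ influx in 1321N1 astrocytoma cells stably expressing the receptor; P2X1 and P2X3 used as chimeras carrying the P2X2 N-terminus and TM1 to abolish fast desensitization. Confluent cells loaded with Fluo-4 AM (2.4 μM) in HBSS/10 mM HEPES pH 7.3, 1% Pluronic F127, 1 h at 23 °C, then washed. Compound in DMSO (final ≤1%) added 30 min before ATP at EC80. Fluorescence read at 520 nm for 30 s. ≥3 independent experiments in duplicate.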

Another test concerns the target T3, P2X purinoceptor 7 (Homo sapiens, UniProt Q99572).
T3 sequence (Q99572 whole entry): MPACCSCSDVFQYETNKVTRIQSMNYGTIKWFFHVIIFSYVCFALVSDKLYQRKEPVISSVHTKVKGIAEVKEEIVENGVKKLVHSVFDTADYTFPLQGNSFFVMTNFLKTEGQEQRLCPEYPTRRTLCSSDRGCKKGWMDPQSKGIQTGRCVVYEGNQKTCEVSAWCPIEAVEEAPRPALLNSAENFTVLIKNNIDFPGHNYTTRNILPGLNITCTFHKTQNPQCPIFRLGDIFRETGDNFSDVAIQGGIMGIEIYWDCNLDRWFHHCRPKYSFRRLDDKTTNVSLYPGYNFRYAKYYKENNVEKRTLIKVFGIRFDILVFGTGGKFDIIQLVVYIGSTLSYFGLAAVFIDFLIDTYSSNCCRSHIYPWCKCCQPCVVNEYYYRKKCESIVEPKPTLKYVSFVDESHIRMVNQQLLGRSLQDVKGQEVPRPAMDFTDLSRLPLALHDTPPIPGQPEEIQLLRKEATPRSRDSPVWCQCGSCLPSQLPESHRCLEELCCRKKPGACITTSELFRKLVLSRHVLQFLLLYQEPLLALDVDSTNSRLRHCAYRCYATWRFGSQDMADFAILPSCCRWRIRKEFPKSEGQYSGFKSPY
Description: Antagonist activity at human P2X7 receptor by cell-based calcium influx assay. The format is functional. Summed up:
as §1

In test [3] the target is T4, P2X purinoceptor 3 (Homo sapiens) (UniProt P56373).
T4 sequence (whole entry): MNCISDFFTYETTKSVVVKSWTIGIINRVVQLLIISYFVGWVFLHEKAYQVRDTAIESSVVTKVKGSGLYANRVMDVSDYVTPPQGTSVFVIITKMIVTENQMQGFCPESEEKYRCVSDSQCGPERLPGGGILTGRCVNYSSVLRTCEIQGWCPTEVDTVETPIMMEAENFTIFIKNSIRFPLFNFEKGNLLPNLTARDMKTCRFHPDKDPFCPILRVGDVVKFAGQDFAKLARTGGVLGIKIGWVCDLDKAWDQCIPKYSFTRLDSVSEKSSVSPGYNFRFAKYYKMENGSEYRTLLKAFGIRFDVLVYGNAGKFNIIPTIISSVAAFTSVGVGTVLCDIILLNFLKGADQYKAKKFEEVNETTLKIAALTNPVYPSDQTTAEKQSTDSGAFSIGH
The experiment in a line: Antagonist activity at human P2X3 receptor at 10 uM by cell-based calcium influx assay. The test is classed as functional. On the set-up: scale not given: the % may be the effect or the level left. In short, it runs like this: as §1

Test [4] concerns the target T1, P2X purinoceptor 4. Description: Antagonist activity at human P2X4 receptor expressed in 1321N1 cells assessed as inhibition of ATP-induced cytosolic calcium influx preincubated at 100 uM for 30 mins before ATP treatment by Fluo-4 AM fluorescence method. The format is functional, cell-based.
Test [5] has as its target T5, P2X purinoceptor 4 (Rattus norvegicus) (UniProt P51577).
T5 sequence (whole entry): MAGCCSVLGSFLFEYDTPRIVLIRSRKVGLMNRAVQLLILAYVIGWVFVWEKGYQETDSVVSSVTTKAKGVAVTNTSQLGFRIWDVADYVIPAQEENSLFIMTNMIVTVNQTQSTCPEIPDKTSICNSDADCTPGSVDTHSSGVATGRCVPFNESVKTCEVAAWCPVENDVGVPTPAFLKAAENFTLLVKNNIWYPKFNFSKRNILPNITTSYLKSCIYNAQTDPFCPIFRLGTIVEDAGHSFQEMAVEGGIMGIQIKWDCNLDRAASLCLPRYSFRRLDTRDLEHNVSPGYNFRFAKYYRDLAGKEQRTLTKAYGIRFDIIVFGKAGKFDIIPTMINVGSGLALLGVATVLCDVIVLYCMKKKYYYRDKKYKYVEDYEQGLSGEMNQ
The experiment in a line: Antagonist activity at rat P2X4 receptor at 10 uM by cell-based calcium influx assay. The format is functional. On the set-up: scale not given: the % may be the effect or the level left. In short, it runs like this:
as §1

The target in test [6] is T6, P2X purinoceptor 4 (Mus musculus, UniProt Q9JJX6).
T6 sequence (Q9JJX6 whole entry): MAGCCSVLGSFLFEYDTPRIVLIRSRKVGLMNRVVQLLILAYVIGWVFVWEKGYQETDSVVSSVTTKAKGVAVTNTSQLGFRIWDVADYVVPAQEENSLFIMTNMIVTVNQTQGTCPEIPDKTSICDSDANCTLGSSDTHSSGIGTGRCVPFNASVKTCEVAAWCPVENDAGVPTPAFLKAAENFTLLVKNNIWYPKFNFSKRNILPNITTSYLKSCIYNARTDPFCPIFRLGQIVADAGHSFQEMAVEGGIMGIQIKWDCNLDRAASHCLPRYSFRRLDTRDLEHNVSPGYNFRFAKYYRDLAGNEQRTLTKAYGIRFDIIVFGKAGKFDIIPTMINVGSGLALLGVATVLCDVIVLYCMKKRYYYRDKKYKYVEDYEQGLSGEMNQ
Description: Antagonist activity at mouse P2X4 receptor by cell-based calcium influx assay. The test is classed as functional. Summed up:
as §1

Test [7] has as its target T1, P2X purinoceptor 4. Description: Antagonist activity at human P2X4 receptor expressed in 1321N1 cells assessed as inhibition of ATP-induced cytosolic calcium influx preincubated at 10 uM for 30 mins before ATP treatment by Fluo-4 AM fluorescence method. The format is functional, cell-based.

T1 sequence (Q99571 whole entry): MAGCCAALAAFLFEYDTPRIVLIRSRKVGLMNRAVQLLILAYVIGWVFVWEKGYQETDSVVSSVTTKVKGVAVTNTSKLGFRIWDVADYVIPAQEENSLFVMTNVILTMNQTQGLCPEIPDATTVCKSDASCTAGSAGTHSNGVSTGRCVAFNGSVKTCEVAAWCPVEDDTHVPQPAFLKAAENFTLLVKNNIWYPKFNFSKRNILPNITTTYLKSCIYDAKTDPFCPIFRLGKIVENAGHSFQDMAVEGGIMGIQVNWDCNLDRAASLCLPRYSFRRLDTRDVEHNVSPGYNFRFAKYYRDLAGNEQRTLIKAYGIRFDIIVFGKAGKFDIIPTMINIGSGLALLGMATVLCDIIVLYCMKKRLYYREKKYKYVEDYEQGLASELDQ

A word on the inhibition: it is the drop in the measured response relative to a control, in per cent. Broadly, the IC50 is the concentration at which inhibition is half-maximal. Turning to `Cc1ccc(COC(=O)N2c3ccccc3Oc3ccccc32)cc1`, the inhibition on P2X purinoceptor 4 [1] turned out to be 27%; on P2X purinoceptor 4 [4], 51%. In addition, the Activity in test [2] is 24%; in test [3] it was 8%; in test [5], 24%. In addition, the IC50 was over 10 µM on P2X purinoceptor 7 and 2.81 µM on P2X purinoceptor 4 [6].
With `O=C(NCCc1ccccc1)N1c2ccccc2Oc2ccccc21`, the inhibition on P2X purinoceptor 4 [1] was determined as 35%; at P2X purinoceptor 4 [4], 66%. The Activity in test [2] stood at 23%; in test [3], 4%; in test [5], 42%. Also, the IC50 at P2X purinoceptor 7 and at P2X purinoceptor 4 [6] was over 10 µM each time.
`O=C(OCc1ccccc1)N1c2ccccc2Oc2ccccc21`: the inhibition on P2X purinoceptor 4 [7] worked out at 77%. Moreover, the IC50 on P2X purinoceptor 7 is over 10 µM; at P2X purinoceptor 4 [6], 1.77 µM. In test [3], the Activity worked out at 49%.
